Laboratory results published in ChEMBL document CHEMBL2375278, “Small-molecule inhibitors of cathepsin L incorporating functionalized ring-fused molecular frameworks” (Bioorg Med Chem Lett, 2013).

Assays:
[1] = target: Cathepsin B (Homo sapiens, UniProt P07858); experiment: Inhibition of human liver Cathepsin B using Z-Arg-Arg-aminomethylcoumarin as substrate incubated for 5 mins prior to substrate addition measured for 5 mins by fluorometric analysis
Summary of the method: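 Assay run with 2% DMSO in the well and a five-minute pre-incubation before substrate. Substrate was used at 60 µM. Activity is reported as IC₅₀ (nM).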

[2] = target: Procathepsin L (Homo sapiens, UniProt P07711); experiment: Inhibition of human liver Cathepsin L using Z-Phe-Arg-aminomethylcoumarin as substrate incubated for 5 mins prior to substrate addition measured for 5 mins by fluorometric analysis
Summary of the method: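 Assay run with 2% DMSO in the well and a five-minute pre-incubation before substrate. Substrate was used at 50 µM. Activity is reported as IC₅₀ (nM).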

[3] = species on record: Homo sapiens; experiment: Selectivity ratio of IC50 for human liver Cathepsin B to IC50 for human liver Cathepsin L

Chain of Procathepsin L (P07711 whole entry): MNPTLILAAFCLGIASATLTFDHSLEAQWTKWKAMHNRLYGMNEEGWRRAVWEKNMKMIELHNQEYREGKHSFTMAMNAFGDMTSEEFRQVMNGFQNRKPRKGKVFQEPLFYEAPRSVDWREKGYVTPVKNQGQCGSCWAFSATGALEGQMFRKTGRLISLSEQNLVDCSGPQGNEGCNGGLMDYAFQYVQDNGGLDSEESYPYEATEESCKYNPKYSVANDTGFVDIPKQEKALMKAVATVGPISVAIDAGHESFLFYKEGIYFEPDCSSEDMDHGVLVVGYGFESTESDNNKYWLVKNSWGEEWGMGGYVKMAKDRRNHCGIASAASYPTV

Compound	IC50 [1] [µM]	IC50 [2] [µM]	Ratio IC50 [3]
N=C(N)N/N=C1\CCSc2ccc([N+](=O)[O-])cc21	> 10	> 10	
NC(=S)N/N=C1\CCc2ccccc2C1	> 10	> 10	
NC(=S)N/N=C1\CCNc2ccccc21	> 10	> 10	
NC(=S)N/N=C1\CCN([N+](=O)[O-])c2ccc([N+](=O)[O-])cc21	> 10	0.228	> 20
NC(=S)N/N=C1\CCNc2c(Cc3ccccc3)cccc21	> 10	> 10	
NC(=S)N/N=C1\CCCS(=O)(=O)c2ccc([N+](=O)[O-])cc21	> 10	> 10	
NC(=S)N/N=C1\CC[S+]([O-])c2ccc([N+](=O)[O-])cc21 (configuration not stated)	> 10	1.74	> 5.7
NC(=S)N/N=C1\CCCCc2ccccc21	> 10	> 10	
NC(=S)N/N=C1\CCc2ccc(Br)cc21	> 10	> 10	
COc1ccc2c(c1)CCC/C2=N\NC(N)=S	> 10	> 10	
NC(=S)N/N=C1\CCNc2ccc([N+](=O)[O-])cc21	> 10	0.449	> 20
NC(=S)N/N=C1\CCN([N+](=O)[O-])c2ccccc21	> 10	> 10	
NC(=S)N/N=C1\CCOc2ccc(Cl)cc21	> 10	0.369	> 20
COc1cccc2c1CCC/C2=N\NC(N)=S	> 10	> 10	
CN1CC/C(=N\NC(N)=S)c2cc(Br)ccc21	> 10	> 10	
NC(=S)NN=C1c2cc([N+](=O)[O-])ccc2-c2ccc([N+](=O)[O-])cc21	> 10	> 10	
NC(=S)N/N=C1\CCNc2ccc(Br)cc21	> 10	0.164	> 20
NC(=S)N/N=C1\CCS(=O)(=O)c2ccc(N)cc21	> 10	> 10	
N=C(N)N/N=C1\CCS(=O)(=O)c2ccc([N+](=O)[O-])cc21	> 10	> 10	
NC(=S)N/N=C1\CCCc2c(O)cccc21	> 10	> 10	
COc1ccc2c(c1)/C(=N/NC(N)=S)CCC2	> 10	> 10	
NC(=S)N/N=C1\CCCSc2ccc([N+](=O)[O-])cc21	> 10	0.658	> 15.2
NC(=S)N/N=C1\CCCSc2cc(F)c(F)cc21	> 10	≥ 10	
CS(=O)(=O)c1ccc2c(c1)/C(=N/NC(N)=S)CCS2(=O)=O	> 10	> 10	
NC(=S)N/N=C1\CC(c2ccccc2)Oc2ccccc21 (configuration not stated)	> 10	> 10	
CC(=O)N1CC/C(=N\NC(N)=S)c2ccccc21	> 10	> 10	
NC(=S)N/N=C1\CCCS(=O)(=O)c2cc(F)c(F)cc21	> 10	> 10	
NC(=S)N/N=C1\CCCc2cc(N)ccc21	> 10	> 10	
NC(=S)N/N=C1\CCNc2c1cc([N+](=O)[O-])cc2[N+](=O)[O-]	> 10	0.338	> 20
NC(=S)N/N=C1\CC(Nc2ccccc2)c2ccc(Br)cc21 (configuration not stated)	> 10	> 10	
